Our source for the inhibition values is ChEMBL document CHEMBL1131376, “Steroidal and nonsteroidal sulfamates as potent inhibitors of steroid sulfatase” (J Med Chem, 1998).

Assay [1] addresses T1, Steryl-sulfatase (Homo sapiens) (UniProt P08842).
T1 sequence (whole entry): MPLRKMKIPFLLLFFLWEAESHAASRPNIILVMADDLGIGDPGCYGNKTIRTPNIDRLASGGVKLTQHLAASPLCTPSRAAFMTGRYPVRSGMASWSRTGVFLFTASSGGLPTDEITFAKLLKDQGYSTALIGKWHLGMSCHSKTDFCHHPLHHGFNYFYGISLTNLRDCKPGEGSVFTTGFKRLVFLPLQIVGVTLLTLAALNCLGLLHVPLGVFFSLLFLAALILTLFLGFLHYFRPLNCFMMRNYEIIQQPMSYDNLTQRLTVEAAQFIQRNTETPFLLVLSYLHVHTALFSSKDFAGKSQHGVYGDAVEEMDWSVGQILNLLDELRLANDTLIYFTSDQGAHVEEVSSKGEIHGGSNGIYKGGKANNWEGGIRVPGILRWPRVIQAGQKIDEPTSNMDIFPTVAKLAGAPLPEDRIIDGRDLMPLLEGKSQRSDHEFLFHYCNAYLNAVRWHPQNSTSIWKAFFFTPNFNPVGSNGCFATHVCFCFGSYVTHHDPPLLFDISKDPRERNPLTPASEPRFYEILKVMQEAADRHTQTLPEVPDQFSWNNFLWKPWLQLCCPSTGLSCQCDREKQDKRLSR
The experiment in a line: In vitro inhibition of Estrone Sulfatase in placental microsomes at a concentration of 10 uM. The following applies: Placenta.

The target in assay [2] is T1, Steryl-sulfatase (Homo sapiens). The experiment in a line: In vitro inhibition of Estrone Sulfatase in placental microsomes at a concentration of 50 uM. As to conditions: Placenta. A digest of the protocol: (§1)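 Placental microsomes (100 000 g pellet; 125 µg protein/mL) incubated 30 min with [³H]estrone sulfate (4 × 10⁵ dpm) brought to 20 µM with unlabelled substrate, with or without inhibitor. Product extracted into toluene, with [4-¹⁴C]estrone to correct for procedural losses. % inhibition given as mean ± s.d. of triplicates.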

Assay [3] has the same target. Description: In vitro inhibition of Estrone Sulfatase in placental microsomes at a concentration of 100 uM. The following applies: Placenta. Summed up: as §1
For assay [4] the target is unchanged. Description: In vitro inhibition of Estrone Sulfatase in intact MCF-7 breast cancer cells at a concentration of 1.0 uM. As to conditions: MCF7. It is filed as cell-based.
The target is the same in assay [5]. Description: In vitro inhibition of Estrone Sulfatase in intact MCF-7 breast cancer cells at a concentration of 10 uM. It is filed as cell-based. As to conditions: MCF7.
Assay [6] shares this target. The experiment in a line: In vitro inhibition of Estrone Sulfatase in intact MCF-7 breast cancer cells at a concentration of 0.1 uM. The format is cell-based. The following applies: MCF7.

Take `Cc1cc(=O)oc2cc(O)c(OS(N)(=O)=O)cc12`: the inhibition in assay [1], in assay [2], in assay [3], in assay [4], in assay [5] and in assay [6] was below 10% each time.
Take `Cc1cc(=O)oc2cc(OS(N)(=O)=O)c(OS(N)(=O)=O)cc12`: the inhibition (usually the drop in the measured response relative to a control, in per cent) in assay [1] is below 10%; in assay [2], below 10%; in assay [3], below 10%; in assay [4] it was below 10%; in assay [5], 31.2%; in assay [6], below 10%.
On to `NS(=O)(=O)Oc1ccc2c(C(F)(F)F)cc(=O)oc2c1`, for which the inhibition in assay [1] was 79.4%; in assay [2], 94.3%; in assay [3], 96.3%; in assay [4], 28.3%; in assay [5], 71.5%; in assay [6] it was 9.9%.
For `NS(=O)(=O)Oc1ccc2c(c1)CCC=C2`, the inhibition in assay [1] was below 10%; in assay [2], 33.2%; in assay [3], 34.5%; in assay [4], 60.6%; in assay [5], 76.2%; in assay [6], 49%.
On to `NS(=O)(=O)Oc1ccc2c(c1)C(=O)CC2`, for which the inhibition was below 10% in assay [1]; below 10% in assay [2]; below 10% in assay [3]; 91% in assay [4]; 99% in assay [5]; 33% in assay [6].
Turning to `NS(=O)(=O)Oc1ccc2c(c1)CCCC2`, the inhibition was below 10% in assay [1]; below 10% in assay [2]; 12.5% in assay [3]; 56.7% in assay [4]; 78.8% in assay [5]; 51.7% in assay [6].
Turning to `Cc1c(C)c2ccc(OS(N)(=O)=O)cc2oc1=O`, the inhibition turned out to be 96.9% in assay [1], 98.8% in assay [2] and 99.2% in assay [3].
Take `NS(=O)(=O)Oc1ccc2c(c1)CCCC2=O`: the inhibition was 16.1% in assay [1]; 54.3% in assay [2]; 56.1% in assay [3]; 11.7% in assay [4]; 78.1% in assay [5]; below 10% in assay [6].
For the compound `Cc1c(C)c2ccc(OS(N)(=O)=O)c(C)c2oc1=O`, the inhibition in assay [1] worked out at 17.4%; in assay [2], 11.5%; in assay [3], 12.5%; in assay [4] it was 46.4%; in assay [5], 75.1%; in assay [6], 9.3%.
`Cc1cc(=O)oc2ccc(OS(N)(=O)=O)cc12`: the inhibition in assay [1] is below 10%; in assay [2] it was below 10%; in assay [3], below 10%; in assay [4] it was 17.4%; in assay [5] it was 39.1%; in assay [6], below 10%.
In the case of `NS(=O)(=O)Oc1ccc2c(c1)OC(=O)CC2`, the inhibition in assay [1] is below 10%; in assay [2], 15%; in assay [3], 34.4%; in assay [4], 30.2%; in assay [5], 28.5%; in assay [6], 12%.
On to `NS(=O)(=O)Oc1ccc2c(c1)OCC=C2`, for which the inhibition came out at 19.9% in assay [1]; 36.9% in assay [2]; 47.2% in assay [3]; 68.2% in assay [4]; 99.3% in assay [5]; 11.4% in assay [6].
On to `NS(=O)(=O)Oc1ccc2ccc(=O)oc2c1`, for which the inhibition was 78.2% in assay [1]; 91.9% in assay [2]; 94.4% in assay [3]; 66% in assay [4]; 90.4% in assay [5]; 23.9% in assay [6].
With `COc1cc2ccc(=O)oc2cc1OS(N)(=O)=O`, the inhibition is below 10% in assay [1]; 42.9% in assay [2]; 69.9% in assay [3]; 34.1% in assay [4]; 72.1% in assay [5]; 33.8% in assay [6].
In the case of `NS(=O)(=O)Oc1ccc2c(c1)CCC2=O`, the inhibition in assay [1] was 19.6%; in assay [2], 37.7%; in assay [3] it was 50.3%; in assay [4] it was 22.6%; in assay [5], 71.3%; in assay [6] it was 13.5%.
With `CC1CC(=O)Oc2cc(OS(N)(=O)=O)ccc21` (centres undefined), the inhibition in assay [1] is 53.4%; in assay [2], 70.6%; in assay [3], 82.1%; in assay [4], below 10%; in assay [5] it was 32.3%; in assay [6], below 10%.
For `NS(=O)(=O)Oc1cccc2c1CCC2=O`, the inhibition is below 10% in assay [1]; below 10% in assay [2]; below 10% in assay [3]; 15.5% in assay [4]; 74.1% in assay [5]; below 10% in assay [6].
Consider `Cc1cc(=O)oc2cc(OS(N)(=O)=O)ccc12`, for which the inhibition amounted to 97.8% in assay [2], 99% in assay [3], 85.6% in assay [4] and 42.9% in assay [6].
For `NS(=O)(=O)Oc1ccc2c(c1)C(=O)CCC2`, the inhibition came to 12.3% in assay [1]; 16.5% in assay [2]; 27% in assay [3]; 47.8% in assay [4]; 93.5% in assay [5]; 10.4% in assay [6].
